Experimental data published in ChEMBL document CHEMBL1275586, “Phenotypic susceptibility to bevirimat in isolates from HIV-1-infected patients without prior exposure to bevirimat” (Antimicrob Agents Chemother, 2010).

Columns and labels:
Assay type in all cases: functional, MT2
[1] = test system: Human immunodeficiency virus 1; test: Antiviral activity against Human immunodeficiency virus 1 isolate 29 harboring Gag-capsid I138M, A146P, R286K, T303V and A326S mutant gene and protease L10F, I13V, V32I, M36L, S37N, L38W, P39Q, M46I, I47V, I50V, I62V, L63P, A71I, I72V and V82A mutant gene infected in human MT-2 cells by XTT-assay relative to wild-type
Outline: (§1)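 Patient Gag-protease (SfoI-XmaI) fragments were ligated into the pXXLAI backbone, with colonies pooled to keep quasispecies. Virus came from 293T transfection, harvested at 2 days. MT-2 infection at 37°C used an input giving XTT signal-to-noise of 2.5–4.0 (≈MOI 0.001). Cells at ≈17,000/well with drug dilutions, 5 days, 37°C; XTT 1 h, A450–650. EC50 from % cell death; fold change vs wild-type LAI.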

[2] = test system: Human immunodeficiency virus 1; test: Antiviral activity against Human immunodeficiency virus 1 isolate 33 harboring Gag-capsid I138L, V215L, V218P, H219Q, I223V, M228I, G248T, N252S, N253T, I256M, E312D and A326S mutant gene and protease T12S/T, I13V/I, I15V, L19I, S37T, L63V/A/P/L and I72V/I mutant gene infected in human MT-2 cells by XTT-assay relative to wild-type; outline: as §1
[3] = test system: Human immunodeficiency virus 1; test: Antiviral activity against Human immunodeficiency virus 1 isolate 5 harboring Gag-capsid I138M, V159I, T280V and S310T mutant gene and protease I13V, D30N, L33I, E35D, M36I, S37N, M46I/L, I54V, I62V, L63P, I66M/I, A71N/T, I72T/I, V82L/V, N88D, L90M and I93L/I mutant gene infected in human MT-2 cells by XTT-assay relative to wild-type; outline: as §1
[4] = test system: Human immunodeficiency virus 1; test: Antiviral activity against Human immunodeficiency virus 1 isolate 38 harboring Gag-capsid I138L, I147L, V215L, H219Q/H, I223V, N252H, P292S, A336S/A and A340G mutant gene and protease E35D, S37A and L63P mutant gene infected in human MT-2 cells by XTT-assay relative to wild-type; outline: as §1
[5] = test system: Human immunodeficiency virus 1; test: Antiviral activity against Human immunodeficiency virus 1 isolate 37 harboring Gag-capsid V135I, I138P, V143I, Q182H, V215L/V, V218P/A, H219Q, I223V, E230D, N252S, T280A, R286K, K302R and G357S mutant gene and protease S37D, R41K, L63P and I93L mutant gene infected in human MT-2 cells by XTT-assay relative to wild-type; outline: as §1
[6] = test system: Human immunodeficiency virus 1; test: Antiviral activity against Human immunodeficiency virus 1 isolate 39 harboring Gag-capsid A146P, I147L, V215L, M228I, G248A, R286K, A326S, G357S and V362I mutant gene and protease K14R, E35D, M36I, S37N, R41K, K45R, D60E, I62V and I64V mutant gene infected in human MT-2 cells by XTT-assay relative to wild-type; outline: as §1
[7] = test system: Human immunodeficiency virus 1; test: Antiviral activity against Human immunodeficiency virus 1 isolate 32 harboring Gag-capsid, I138L, A146P, I147L, V159I, V215L, I223A, N252S/N, T280V and S310T and protease R41K/R, I62V, L63P, V77I and I93L mutant gene infected in human MT-2 cells by XTT-assay relative to wild-type; outline: as §1
[8] = test system: Human immunodeficiency virus 1; test: Antiviral activity against Human immunodeficiency virus 1 isolate 22 harboring Gag-capsid V215L, H219Q, I223V, N252S, P255A, L268M and A340G mutant gene and Protease L19I, E35D, M36I, S37N, L63P, V77I and I93L mutant gene infected in human MT-2 cells by XTT-assay relative to wild-type; outline: as §1
[9] = test system: Human immunodeficiency virus 1; test: Antiviral activity against Human immunodeficiency virus 1 isolate 36 harboring Gag-capsid I138L, A146P, S165N/S, E207D, V215L and E312D mutant gene and protease K14R/K, I15V, E35D, S37D, R57K/R and L63P mutant gene infected in human MT-2 cells by XTT-assay relative to wild-type; outline: as §1
[10] = test system: Human immunodeficiency virus 1; test: Antiviral activity against Human immunodeficiency virus 1 isolate 12 harboring Gag-capsid I138L E207D, V215L, V218P, H219Q, M228I, G248T, T280S, E312D, A340G, G357S and V362I mutant gene and protease S37N, I62V/I, L63P, I64L and V82I mutant gene infected in human MT-2 cells by XTT-assay relative to wild-type; outline: as §1
[11] = test system: Human immunodeficiency virus 1; test: Antiviral activity against Human immunodeficiency virus 1 isolate 9 harboring Gag-capsid I138L, A146S, I147L, V215L, N252H, T280A, A340G and E345D mutant gene and protease L10I, I13V, K20M, L33V, M36I, S37N, I54V, R57K, I62V, L63P, I66L, A71V, G73S, P79A, I84V and L90M mutant gene infected in human MT-2 cells by XTT-assay relative to wild-type; outline: as §1
[12] = test system: Human immunodeficiency virus 1; test: Antiviral activity against Human immunodeficiency virus 1 isolate 27 harboring Gag-capsid I138L, S173T/S, V215L, L268M, R275K/R, T280V, S310T, E319D and G357S and protease L10I, I15V, L19V, V32I, L33F, M46I, I54V, K55R, R57K, L63P, C67F, H69Q, A71V, G73C/G, V82A, L90M and Q92K mutant gene and deletion at A341 in Gag- capsid infected in human MT-2 cells by XTT-assay relative to wild-type; outline: as §1
[13] = test system: Human immunodeficiency virus 1; test: Antiviral activity against Human immunodeficiency virus 1 isolate 26 harboring Gag-capsid I138L, A146S, I147L, E312D, A326S, L337M, and A340G mutant gene and protease T4S, L10F, V11L, I13V, I15V, K20A, V32I, L33F, M36I, S37D, K43T, M46I, I54L, I62V, L63P, A71I, I72K, G73T, I84V,I85V, L89V and L90M mutant gene infected in human MT-2 cells by XTT-assay relative to wild-type; outline: as §1
[14] = test system: Human immunodeficiency virus 1; test: Antiviral activity against Human immunodeficiency virus 1 isolate 28 harboring Gag-capsid I138M mutant gene and protease L10I, I13V, L23I, L33F, S37N, M46I, I54V, K55R, R57K, Q58E, D60E, I62V, L63P, A71I, I72V, L76V, V77I, V82A, I84V, I85V, L89M, L90M and I93L mutant gene infected in human MT-2 cells by XTT-assay relative to wild-type; outline: as §1
[15] = test system: Human immunodeficiency virus 1; test: Antiviral activity against Human immunodeficiency virus 1 isolate 24 harboring Gag-capsid I138L, V159I, V215L, I223A, T239S, N252S, T280V, R286K, S310T and V362I mutant gene and protease L10V, I13V, I15V, K20R, D30N, V32I, L33F, E35D, M36I, S37N, K43T, M46I, I47V, F53L, I54L, I62V, L63P, I66F, A71V, T74S, V82A, N88D, L89V, L90M and I93V mutant gene infected in human MT-2 cells by XTT-assay …

Row | Compound | fold change (FC) [1] | fold change (FC) [2] | fold change (FC) [3] | fold change (FC) [4] | fold change (FC) [5] | fold change (FC) [6] | fold change (FC) [7] | fold change (FC) [8] | fold change (FC) [9] | fold change (FC) [10] | fold change (FC) [11] | fold change (FC) [12] | fold change (FC) [13] | fold change (FC) [14] | fold change (FC) [15]
1 | COC(=O)N[C@H](C(=O)N[C@@H](Cc1ccccc1)[C@@H](O)CN(Cc1ccc(-c2ccccn2)cc1)NC(=O)[C@@H](NC(=O)OC)C(C)(C)C)C(C)(C)C [ATAZANAVIR] | 3.2 | 1.8 | 63.2 | 1.2 | 0.9 | 1.4 | 1.2 | 1.3 | 1.3 | 1.2 | 44.4 | 52.1 | 571 | 14.4 | 590
2 | Cc1cccc(C)c1OCC(=O)N[C@@H](Cc1ccccc1)[C@@H](O)C[C@H](Cc1ccccc1)NC(=O)[C@H](C(C)C)N1CCCNC1=O [LOPINAVIR] | 89.3 | 1.6 | 12.1 | 0.9 | 0.8 | 0.8 | 0.5 | 0.9 | 1.1 | 1.1 | 16.5 | 29.2 | 46.5 | 99.3 | 69
